This is a sample that favours compounds with a hit; in the whole collection about 3.5% have one here.
RGS4 act: potentiators or activators of RGS4; hit rate 0.92% among 310,000; B-score at 10 µM; HEK293 M3R/inducible RGS4, carbachol calcium flux Fluo4; stronger effect = lower value;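 active = B-score of the integrated calcium signal more than 4 SD below the library mean, with starting fluorescence not abnormally high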;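 also: negative B-score means reduced calcium response which marks RGS4 activation or potentiation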
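Detection: kinetic calcium fluorescence imaging with Fluo4-AM dye, 2 µM / Material: HEK293 cells with stable M3R and inducible RGS4 / Schedule: recording 10 s baseline at 1 Hz, 100 s post-agonist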
MrgX1 antagonist: blocks BAM8-22 activation of human MrgX1 receptor | MRGX1-HEK293 calcium flux, Fluo-4, BAM8-22 antagonism; stronger effect = lower value | B-score at 10 µM | hit rate 1.3% among 310,000 | AID 588676;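 active = calcium-response B-score plate-corrected more than 3 library SD below zero, starting fluorescence within 5 deviations, no agonist response on first addition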;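 also: peak minus trough fluorescence over baseline after final BAM8-22 challenge near maximal dose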
Target sequence (Q96LB2 whole entry, looked up): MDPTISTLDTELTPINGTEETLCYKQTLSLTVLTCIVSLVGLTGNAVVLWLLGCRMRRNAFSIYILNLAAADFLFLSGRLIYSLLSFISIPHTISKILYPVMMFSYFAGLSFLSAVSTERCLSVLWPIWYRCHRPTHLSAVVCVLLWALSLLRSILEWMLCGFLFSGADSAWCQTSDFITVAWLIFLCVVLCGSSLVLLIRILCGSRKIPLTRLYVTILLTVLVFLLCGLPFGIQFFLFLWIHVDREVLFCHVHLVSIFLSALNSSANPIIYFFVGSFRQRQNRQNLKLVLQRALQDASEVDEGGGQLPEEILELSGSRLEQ
MrgX1 PAM: allosterically activates human MrgX1 receptor signaling; MrgX1-HEK293, Fluo-4 calcium flux, FDSS; stronger effect = higher value; B-score at 10 µM; AID 588675; hit rate 0.63% among 310,000; Q96LB2;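 active = plate-corrected calcium response at least 3 library SD above typical, normal starting fluorescence, not activating the receptor alone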;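 also: compound read alongside a low EC10 to EC30 dose of BAM8-22 agonist; peak minus trough fluorescence over baseline measured at the second addition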
RGS4 block: human RGS4 inhibition; hit rate 0.45% among 310,000; HEK293 M3R/RGS4 inducible, Fluo-4 calcium flux; stronger effect = higher value; triggered by carbachol at its EC20; AID 463165; B-score at 10 µM;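 active = B-score, a plate-corrected calcium signal, over three deviations above library mean, with baseline fluorescence within five deviations of library mean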;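 also: RGS4 expression induced by doxycycline in cells with stable M3 receptor; B-score is computed from the integrated fluorescence ratio over baseline after carbachol; higher B-score means a larger calcium signal and so more RGS4 inhibition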
Target sequence (P49798 whole entry, looked up): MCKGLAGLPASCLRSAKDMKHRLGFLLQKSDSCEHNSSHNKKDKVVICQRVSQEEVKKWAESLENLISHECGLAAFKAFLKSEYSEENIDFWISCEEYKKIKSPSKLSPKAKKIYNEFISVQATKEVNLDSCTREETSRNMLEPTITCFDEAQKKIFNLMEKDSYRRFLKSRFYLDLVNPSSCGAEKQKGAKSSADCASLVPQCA
MrgX1 agonist: agonists of human MrgX1 receptor. Q96LB2. MrgX1-HEK293 cells, Fluo-4 calcium fluorescence, agonist mode; stronger effect = higher value. AID 588627. hit rate 0.44% among 310,000. B-score at 10 µM;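 active = calcium response B-score plate-corrected fluorescence ratio at least 3 library SD, with starting fluorescence B-score inside 5 SD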
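Assay system: MrgX1-expressing HEK293 cells / Amount: fifteen thousand cells per well / Doses: test compound in the initial addition of three / Timing: cells plated overnight, dye loaded 0.5 h 37 °C, 0.5 h room temperature / Technique: kinetic calcium dye fluorescence, Fluo-4 NW / Control set: positive and negative controls per plate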
RGS4 act valid: confirmation of RGS4 activators; shares compounds with RGS4 act; HEK293 M3R/RGS4 inducible, carbachol calcium flux Fluo4; inhibition, % at 10 µM; hit rate 89% among 1,100; AID 602282;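 active = inhibition above 3 SD of the buffer control wells, cut at about 41% in these data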;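 also: signal is the integrated peak-minus-minimum Fluo4 fluorescence over baseline ratio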
RGS4 act ctr: RGS4 activator counter-screen hit in non-induced cells; shares compounds with RGS4 act; hit rate 82% among 1,100; inhibition, % at 10 µM; HEK293 M3R non-induced RGS4, Fluo4 calcium flux; after carbachol challenge at its EC90;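 active = inhibition exceeding 3 SD of buffer-only control wells, cut at about 26% in these data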;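 also: percent drop in integrated peak-minus-baseline over baseline Fluo4 ratio after carbachol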
* = called active by the depositor.

C=C1C2[C@H](OC(C)=O)[C@@H]3CC(=O)[C@]4(C)OC[C@@]3(C)[C@@]4(O)[C@@H](OC(C)=O)[C@H](OC(C)=O)[C@@]2(COC(=O)c2ccccc2)[C@@H](OC(C)=O)C[C@@H]1O (stereo partly specified) was read as RGS4 act inactive, MrgX1 antagonist -5.4*, MrgX1 PAM inactive, RGS4 block inactive and MrgX1 agonist inactive.
For CCOC(=O)c1ccc(-[n+]2c(-c3ccccc3)cc(-c3ccccc3)cc2-c2ccccc2)cc1 the results were RGS4 act inactive, MrgX1 antagonist inactive, MrgX1 PAM inactive, RGS4 block inactive and MrgX1 agonist 28*.
`COc1ccc(CN2C(=O)NC(=O)/C(=C\c3ccco3)C2=O)cc1` gave RGS4 act inactive, MrgX1 antagonist inactive, MrgX1 PAM inactive, RGS4 block inactive and MrgX1 agonist inactive.
`O=C(c1cccs1)C1CN2CCC1CC2` (stereo unspecified) gave RGS4 act -9.3*, MrgX1 antagonist inactive, MrgX1 PAM inactive, RGS4 block inactive, MrgX1 agonist inactive, RGS4 act valid 60* and RGS4 act ctr 0.
Screening Cc1ccc(C(C)C)c(OCC#CCN2CCCC2)c1 returned RGS4 act -9.1*, MrgX1 antagonist inactive, MrgX1 PAM inactive, RGS4 block inactive, MrgX1 agonist inactive, RGS4 act valid 91* and RGS4 act ctr 41*.
CCCCc1nc(N2CCNCC2)c(C#N)c2c1CSC(C)(C)C2 was read as RGS4 act inactive, MrgX1 antagonist inactive, MrgX1 PAM inactive, RGS4 block inactive and MrgX1 agonist inactive.
Screening CCC[N+]12CCC(CC1)C(=C(c1ccccc1)c1ccccc1)C2 returned RGS4 act -12*, MrgX1 antagonist inactive, MrgX1 PAM inactive, RGS4 block inactive, MrgX1 agonist inactive, RGS4 act valid 90* and RGS4 act ctr 64*.
Screening Cc1c2cnn(CC(=O)N3CCC4(CC3)OCCO4)c(=O)c2c(C)n1Cc1ccccc1Cl returned RGS4 act inactive, MrgX1 antagonist inactive, MrgX1 PAM inactive, RGS4 block inactive and MrgX1 agonist inactive.
`O=C(c1ccc(Cl)cc1)C1CCCN(C2CCSCC2)C1` (stereo unspecified) gave RGS4 act -7.9*, MrgX1 antagonist inactive, MrgX1 PAM inactive, RGS4 block inactive, MrgX1 agonist inactive, RGS4 act valid 92* and RGS4 act ctr 55*.
Screening O=C1NC(=O)N(CC2CCCO2)C(=O)/C1=C/c1cccs1 (stereo unspecified) returned RGS4 act inactive, MrgX1 antagonist inactive, MrgX1 PAM inactive, RGS4 block inactive and MrgX1 agonist inactive.
Clc1ccc(CCC(Cn2ccnc2)Sc2c(Cl)cccc2Cl)cc1 (stereo unspecified) was read as MrgX1 antagonist inactive, MrgX1 PAM inactive and MrgX1 agonist inactive.
CN(CC(=O)Nc1ccccc1-c1ccccc1)C1CCCCC1 was read as RGS4 act -9.6*, MrgX1 antagonist inactive, MrgX1 PAM inactive, RGS4 block inactive, MrgX1 agonist inactive, RGS4 act valid 92* and RGS4 act ctr 55*.
`Nc1ccc2ccc3cccc[n+]3c2c1` gave RGS4 act -7.6*, MrgX1 antagonist inactive, MrgX1 PAM inactive, RGS4 block inactive and MrgX1 agonist inactive.
`Brc1ccc2c(c1)C(OC1CN3CCC1CC3)c1ccccc1CS2` (stereo unspecified) gave RGS4 act -14*, MrgX1 antagonist inactive, MrgX1 PAM inactive, RGS4 block inactive, MrgX1 agonist inactive, RGS4 act valid 94* and RGS4 act ctr 90*.
For Cc1ccccc1-n1c(O)c(/C=C2/C(c3ccccc3)=Nc3ccccc32)c(=O)[nH]c1=O the results were RGS4 act inactive, MrgX1 antagonist inactive, MrgX1 PAM inactive, RGS4 block inactive and MrgX1 agonist inactive.
CC[C@@H]1C(=O)OC[C@@H]1Cc1cncn1C was read as MrgX1 antagonist inactive, MrgX1 PAM 8.7* and MrgX1 agonist inactive.
c1ccc(C(OCCN2CCNCC2)c2ccccc2)cc1 was read as RGS4 act -9.5*, MrgX1 antagonist inactive, MrgX1 PAM inactive, RGS4 block inactive, MrgX1 agonist inactive, RGS4 act valid 92* and RGS4 act ctr 74*.
Screening CC1(C(O)(C#CCN2CCCCC2)c2ccccc2)CCCC1 (stereo unspecified) returned RGS4 act -7.6*, MrgX1 antagonist inactive, MrgX1 PAM inactive, RGS4 block inactive, MrgX1 agonist inactive, RGS4 act valid 93* and RGS4 act ctr 89*.
Screening COC(=O)C1=CCCN(C)C1 returned RGS4 act inactive, MrgX1 antagonist inactive, MrgX1 PAM inactive, RGS4 block inactive and MrgX1 agonist 57*.
ClC(Cl)=C(c1ccc(Cl)cc1)c1ccc(Cl)cc1 was read as MrgX1 antagonist inactive, MrgX1 PAM inactive and MrgX1 agonist inactive.
Screening OC(CC#CCN1CCCCCC1)(c1ccccc1)C1CCCC1 (stereo unspecified) returned RGS4 act -7.7*, MrgX1 antagonist inactive, MrgX1 PAM inactive, RGS4 block inactive, MrgX1 agonist inactive, RGS4 act valid 93* and RGS4 act ctr 95*.
`Cc1ccc(N=C(/N=C(\N)N[N+](=O)[O-])Nc2ccc(C)cc2)cc1` gave RGS4 act inactive, MrgX1 antagonist inactive, MrgX1 PAM inactive, RGS4 block inactive and MrgX1 agonist inactive.
Clc1ccc(C(c2ccc(Cl)cc2)n2cc[n+](CC(OCc3ccc(Cl)cc3Cl)c3ccc(Cl)cc3Cl)c2)cc1 (stereo unspecified) was read as MrgX1 antagonist inactive, MrgX1 PAM inactive and MrgX1 agonist inactive.
CCC[N+]12CCC(CC1)C(C(O)(c1ccccc1)c1ccccc1)C2 (stereo unspecified) was read as RGS4 act inactive, MrgX1 antagonist inactive, MrgX1 PAM inactive, RGS4 block inactive and MrgX1 agonist inactive.
For COC(=O)C1C2c3ccccc3OC1(C)N=c1s/c(=C/c3cn(C)nc3C)c(=O)n12 (stereo unspecified) the results were RGS4 act inactive, MrgX1 antagonist inactive, MrgX1 PAM 7.1*, RGS4 block inactive and MrgX1 agonist inactive.

Screening data: PubChem BioAssay, Johns Hopkins Ion Channel Center
